SMILES strings stand for the structures.

The data set is described as follows: Toxicity liver stage against HepG2, at 10uM. Also on record: test concentration 10 uM, cell line HepG2-A16-CD81EGFP. The data set is classed as cell-based. Particulars: human, HepG2-A16-CD81EGFP cells; read-out: INHIBITION
In short, it runs like this: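 Uninfected HepG2-A16-CD81EGFP cells, 3 × 10^3 per well, 1536-well, plated on prespotted compound at 10 μM final, parasite-free screening media added to match infected plates; puromycin 10 μM positive, DMSO 0.5% negative; run in parallel with 48 h PbLuc assay at 37 °C, 5% CO2; viability by CellTiter-Glo luminescence, normalized to controls.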
Regarding `Cc1c(I)cccc1C(=O)NCc1ncc[nH]1`, the cytotoxicity at 10 µM was determined as 17.3%.
In the case of `O=C(Nc1cc(CSCCO)ccn1)c1ccc(Cl)o1`, the cytotoxicity at 10 µM was -7.76%.
For `Cc1cc(NCc2cc3n(n2)CCCN(C(=O)C2CCC2)C3)nc(N)n1` the value was -146%; for `COC[C@@]12CCC[C@@H]1CN(C(=O)Cc1ccco1)C2`, -102%; for `O=C(c1ccco1)N1CCCC2(CCN(c3nncs3)C2)C1` (stereo not given), -97.4%.
As to `COCC1CN(C(=O)Nc2cc(Cl)cc(Cl)c2)CCO1` (stereo not given), the cytotoxicity at 10 µM was -4.44%.
Regarding `CN(CC(=O)N1CCCC1)C(=O)Cc1csc(-c2ncccn2)n1`, the cytotoxicity at 10 µM is -9.51%.
In the case of `N[C@H]1CN(Cc2cnc(N3CCCC3)nc2)C[C@@H]1C1CC1`, the cytotoxicity at 10 µM is -45.5%.
Turning to `C=Cc1cccc(CN(Cc2cnn(C)c2)C2CC2)c1`, the cytotoxicity at 10 µM is 3%.
On to `CN(Cc1ccc(-n2ccnc2)cc1)Cc1ncc[nH]1`, for which the cytotoxicity at 10 µM came to 3.69%.
Regarding `CCc1nccn1C1CCCN(C(=O)c2cnn(C)c2C2CC2)C1` (stereo not given), the cytotoxicity at 10 µM is -12.8%.
Take `CCc1ncc(C(=O)NCCNC(=O)Cc2ccc(F)cc2)s1`: the cytotoxicity at 10 µM is -2.57%.
For `c1cnnc(N2CCCC2CNCc2ccsc2)c1` (stereo not given) the value was -8.9%.
`Cn1nccc1CNC(=O)CCn1nc(C(F)(F)F)cc1C1CC1`: the cytotoxicity at 10 µM is -8.74%.
Take `CC(CNC(=O)c1ccc(F)cc1Cl)N1CCCC1` (stereo not given): the cytotoxicity at 10 µM stood at 14.4%.
For `CC(C)(C)NC(=O)NCc1cnn2ccccc12`, the cytotoxicity at 10 µM was -11.9%.
With `CCOc1ccc(NC(=O)c2scnc2CC)cc1CO`, the cytotoxicity at 10 µM is -9.48%.
Turning to `CN1CCOC(CNCc2coc(-c3cccc(Cl)c3)n2)C1` (stereo not given), the cytotoxicity at 10 µM is -15.9%.
In the case of `O=C(CCc1nc(Cl)n[nH]1)N[C@H]1CC[C@H]1NC1Cc2ccccc2C1`, the cytotoxicity at 10 µM is -1.74%.
`Cc1nccc(N2CCC(=O)N(CC3CC3)C(C(C)C)C2)n1` (stereo not given): the cytotoxicity at 10 µM was -0.232%.
On to `Cc1nc(CN2CCOCC3(CCN(c4cccnc4)CC3)C2)cs1`, for which the cytotoxicity at 10 µM was -12.2%.
The figure for `CN1CC2(CCN(C(=O)c3cccnc3)CC2)c2cccc(F)c21` is 6.17%; for `CNc1nc(C2CCCN(C(=O)CNC(C)=O)C2)nc2c1CN(C)CC2` (stereo not given) it is -10.9%.
As to `Cc1ccc(N2CCCC3(COCCN(c4ccccn4)C3)C2)nn1` (stereo not given), the cytotoxicity at 10 µM is -119%.
Take `O=C(NCc1ccco1)N1CCC(n2ccc(C(F)(F)F)n2)CC1`: the cytotoxicity at 10 µM amounted to 12.2%.
For `N#Cc1ccc(NCCc2n[nH]c(=O)[nH]2)cc1Cl`, the cytotoxicity at 10 µM amounted to 26.5%.
As for `Cc1ccc(C(C)NCc2c(C(C)C)nn(C)c2N2CCOCC2)o1` (stereo not given), the cytotoxicity at 10 µM was -4.79%.
As for `COc1nccnc1N1C[C@H]2CC[C@@H](C1)N(CC=C(C)C)C2=O`, the cytotoxicity at 10 µM amounted to 1.76%.
Turning to `Cc1cnn(CC2CCCN2C(=O)CCc2c(C)noc2C)c1` (stereo not given), the cytotoxicity at 10 µM is -5.81%.
Turning to `Cc1nn(C)c(Cl)c1C1CCCN1C(=O)c1cccn1C` (stereo not given), the cytotoxicity at 10 µM is -5.53%.
As to `Cn1cc(-c2csc(N3CCN(c4nccs4)CC3)n2)cn1`, the cytotoxicity at 10 µM is 6.23%.
`Cc1ccc(CN2C[C@@H]3C[C@H](C(=O)NCc4cccnc4)[C@H](C2)O3)cc1`: the cytotoxicity at 10 µM stood at 2.5%.
In the case of `COc1ccc(CN2CCN(C(=O)N(C)C)[C@@H]3CS(=O)(=O)C[C@@H]32)cc1F`, the cytotoxicity at 10 µM worked out at 1.24%.
For the compound `CCc1nc(C)cc(N2CCCC(C(=O)c3ccc(OC)cc3C)C2)n1` (stereo not given), the cytotoxicity at 10 µM is 9.99%.
With `CC(C)c1cc(NC(=O)CN2CCCC2Cn2cncn2)on1` (stereo not given), the cytotoxicity at 10 µM was -4.05%.
Consider `CN(Cc1n[nH]c2c1CCC2)C(=O)CCc1cc2n(n1)CCCNC2`, for which the cytotoxicity at 10 µM is -0.861%.
The figure for `CC(C)CN1CCCC2(CCN(c3ccc(C#N)cn3)C2)C1` (stereo not given) is 5.22%; for `CC(C)OCc1cccc(CNc2cnn(C)c(=O)c2Cl)c1` it is 29.5%.
On to `COc1ccc(C(C)NC(=O)Nc2nccs2)cc1OC` (stereo not given), for which the cytotoxicity at 10 µM amounted to 4.37%.
On to `Cc1cc(C)c2c(N(C)CC3COCCO3)ncnc2n1` (stereo not given), for which the cytotoxicity at 10 µM was -133%.
With `CC1COCCN1C(=O)COc1cccc(Oc2ccccn2)c1` (stereo not given), the cytotoxicity at 10 µM is -5.15%.
Consider `COc1cc(-c2cc(OC)c(OC)c(OC)c2)ncn1`, for which the cytotoxicity at 10 µM was -2.31%.
On to `CCOC(=O)C1(CCOC)CCN(Cc2nccn2CC)CC1`, for which the cytotoxicity at 10 µM was 6.77%.
Consider `COCC(=O)NC1CCCN(c2ccc(C)cc2)C1=O` (stereo not given), for which the cytotoxicity at 10 µM was -0.82%.
As for `COc1cc(N2CCC3(CCN(C(=O)c4cccnc4)CC3)C2)ncn1`, the cytotoxicity at 10 µM is -130%.
As to `CCOCCCC(=O)N1CCN(C(=O)Cc2cccc(OC)c2)CC1`, the cytotoxicity at 10 µM is -1.86%.
Regarding `CC(C)n1cc(S(=O)(=O)N2CCCCC2)cn1`, the cytotoxicity at 10 µM is 2.53%.
Turning to `COc1ccc(Cc2ncc3c(n2)CN(C(=O)CN(C)C)C3)cc1`, the cytotoxicity at 10 µM is -1.28%.
With `Cc1ccc(CN2C[C@@H]3CCCO[C@@H]3[C@H](N(C)Cc3ccco3)C2)s1`, the cytotoxicity at 10 µM stood at 3.88%.
Regarding `CN1CCC(NCC2(O)CCCN(Cc3ccccc3F)C2=O)CC1` (stereo not given), the cytotoxicity at 10 µM is -12.2%.
As to `O=c1[nH]nc(CNCc2ccc(OC34CCCN(CC3)C4)cc2)[nH]1` (stereo not given), the cytotoxicity at 10 µM is -2.83%.
In the case of `CC(C)[C@H](NS(C)(=O)=O)C(=O)NCc1cc(-c2ccccc2)n[nH]1`, the cytotoxicity at 10 µM was -8.94%.
As for `Cn1ccnc1CN1C(=O)CO[C@H]2CN(Cc3ccccc3O)C[C@H]21`, the cytotoxicity at 10 µM was found to be 4.22%.
Take `Cc1nc(N2CCOCC2)nc2c1CCN(Cc1ccsc1)CC2`: the cytotoxicity at 10 µM is -130%.
For `CN1CC2(CCN(C(=O)c3ccc(-n4cccn4)cc3Cl)C2)OC1=O` (stereo not given) the value was 4.36%; for `O=C(Nc1ccc(Cn2cccn2)cc1)N1CCC2(CC1)OCCO2`, 6.09%.
The figure for `CCCN1CCC(Cc2noc(-c3ncccc3C)n2)CC1` is 0.0119%; for `Cc1ccc(C(C)(O)CNC(=O)NCCc2ccc3c(c2)CCO3)o1` (stereo not given) it is -4.53%.
For the compound `O=C(NCc1cccnc1)[C@@H]1CC[C@@H]2[C@@H](CCN2c2ncc(F)cn2)O1`, the cytotoxicity at 10 µM is -44.6%.
`Cc1ccc(C)c(NC(=O)N(C)Cc2cnn(C)c2)c1`: the cytotoxicity at 10 µM is -3.02%.
Consider `O=C1[C@@H]2CC[C@@H](CN(c3ncnc4ccsc34)C2)N1CC1CC1`, for which the cytotoxicity at 10 µM came to 15.2%.
Consider `CC(C)=CCN1CCC(c2nnc(CN3CCN(C)CC3)n2C)CC1`, for which the cytotoxicity at 10 µM is -7.54%.
With `Cc1csc2c(N3CCC(NCCc4ccnn4C)CC3)ncnc12`, the cytotoxicity at 10 µM is 0.429%.
As for `N#Cc1ccc(F)c(CN2CCc3sccc3C2)c1`, the cytotoxicity at 10 µM is -3.09%.
For `CC(C)n1nc2c(cc1=O)CN(CCOc1cccc(C#N)c1)CC2`, the cytotoxicity at 10 µM was 13.6%.
The figure for `Cc1cnc(N2CCn3c(CN4CCOCC4)nnc3C2)nc1` is -153%.
On to `CC(C)C(C)NC(=O)c1ncn2c1CN(C)S(=O)(=O)c1ccccc1-2` (stereo not given), for which the cytotoxicity at 10 µM is -132%.
With `O=C1CC[C@H]2[C@H](CCN2c2ncc(F)cn2)N1c1ccccc1`, the cytotoxicity at 10 µM came to 5.86%.
For `COc1ncccc1C(=O)N1CCCC1c1c(C)nn(C)c1Cl` (stereo not given) the value was -9.35%; for `CCc1ccc(S(=O)(=O)Nc2ccn(CC(=O)OC)n2)cc1`, 7.22%; for `CCOCC(=O)N1C[C@@H](O)[C@H](NC(C)=O)C1`, -4.48%.
In the case of `CC(=O)N1CCc2c(nc(N(C)C)nc2N(C)CC2CCCO2)C1` (stereo not given), the cytotoxicity at 10 µM came out at 1.9%.
Regarding `Cc1nc(CNC(=O)NCCC2=CCCC2)oc1C`, the cytotoxicity at 10 µM is -1.18%.
Turning to `Cc1noc(C)c1-c1cccc(CC2CCN(C(=O)CCC(=O)O)C2)n1` (stereo not given), the cytotoxicity at 10 µM is -8.44%.
On to `O=S(=O)(c1cccnc1)N1C[C@H]2CCC[C@@]2(COc2ccccn2)C1`, for which the cytotoxicity at 10 µM is 7.05%.
With `CC(=O)c1ccc(CN2CC(Oc3ccccc3C)C2)cc1`, the cytotoxicity at 10 µM is -4.73%.
In the case of `FC(F)(F)CCc1ccnc(N2CCN(Cc3ccncc3)CC2)n1`, the cytotoxicity at 10 µM was -21.2%.
The figure for `CC(C)c1ncc(CN2CCC(O)(c3ccccc3F)CC2)cn1` is -0.882%; for `COc1ccc(C(=O)N2CCC(C3CCN(c4ncccn4)CC3)C2)o1` (stereo not given) it is -12.5%.
For the compound `Cc1cnn(CC(C)NCC(=O)NCCc2cccs2)c1` (stereo not given), the cytotoxicity at 10 µM stood at 6.41%.
For `Cc1nc(C)n(C2CCCN(C(=O)c3csnn3)C2)n1` (stereo not given), the cytotoxicity at 10 µM is -5.48%.
Regarding `O=C(CCNC1(c2nccs2)CCCC1)N1CCOCC1`, the cytotoxicity at 10 µM was 0.79%.
With `CNC(=O)CN(C(=O)c1ccccc1)[C@H]1C[C@H]2CCOC[C@H]2C1`, the cytotoxicity at 10 µM is -4.36%.
For `Cn1c(NCc2ccc(C(N)=O)cc2)nc2cc(Cl)ccc21` the value was 1.42%; for `COC(=O)c1ccc(Cl)c(S(=O)(=O)Nc2ccc(F)c(C(N)=O)c2)c1`, 3.68%; for `CC(C)n1cc(C(=O)N2CCN(c3cccc(C(F)(F)F)c3)CC2)cn1`, 5.37%.
For `CCOc1ccccc1OC1CCN(C(=O)c2nc(=O)[nH][nH]2)CC1`, the cytotoxicity at 10 µM was -9.75%.
With `Cc1cc(C(=O)N2CC[C@]3(C[C@@H](OCc4ccccn4)CO3)C2)c(C)o1`, the cytotoxicity at 10 µM was -78.7%.
For `COc1cc(C)c(CNC(C)c2csc(C3CC3)n2)cc1OC` (stereo not given) the value was -2.21%; for `CCN(CC)C(=O)CSc1nc2cc(C)nc-2c(O)n1Cc1ccco1`, 3.49%.
Consider `O=C(Cn1ccnc1)N1C[C@@H]2CC[C@H](Oc3cccc(F)c3)[C@@H]2C1`, for which the cytotoxicity at 10 µM was -18%.
Consider `CCc1cc(CNC(=O)N2Cc3ccccc3N(C)CC2C)[nH]n1` (stereo not given), for which the cytotoxicity at 10 µM amounted to 16.3%.
As for `N#Cc1ccc(CN2CCC(CN3CCOCC3)C2)cc1` (stereo not given), the cytotoxicity at 10 µM was -7.01%.
Turning to `Clc1snnc1CN1CCCC1Cn1cncn1` (stereo not given), the cytotoxicity at 10 µM is -20.7%.
Take `COCC(=O)Nc1nn(Cc2ccc(F)cc2)cc1Cl`: the cytotoxicity at 10 µM was 7.19%.
